# Measurements from the array DNA melting data of Ke et al. (doi:10.1101/2024.01.08.574731).
# How the values were obtained:
# [1] = folding enthalpy; higher = less favourable; fluorescence melt of hairpins on a sequencing array, two-state fit; settings: sodium 0.088 M
# How it was run: (§1)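 Hairpins were imaged by Cy3 fluorescence on a sequenced MiSeq flow cell with annealed Cy3 and quencher oligos, in 50 mM Na-HEPES pH 8.0, 25 mM NaCl, in 2.5 °C steps up to 60 °C. Bootstrapped two-state fits of normalised signals gave melting temperature and folding enthalpy. Four replicates were combined by inverse variance, and fitted temperatures were raised by 9.35 °C to match UV melts.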
# [2] = melting temperature; fluorescence melt of hairpins on a sequencing array, two-state fit, raised by 9.35 °C to match UV melts; settings: sodium 0.088 M
# How it was run: as §1
Sequence,folding enthalpy [1],Tm [2]
GGTCGCGAAAGCGGAACC ((((((....)))..))),-15.3 kcal/mol,47.8 °C
GGTCGCGAAAGCGTTACC ((((((....)))..))),-14.6 kcal/mol,41.4 °C
GGTCGCTCGAAAGAGACC (((..(((....)))))),-20.6 kcal/mol,49.1 °C
GGTCGGCCGAAAGGCACC (((..(((....)))))),-10.9 kcal/mol,34.7 °C
GGTCGGCGAAAGCCACC (((.(((....)))))),-14.8 kcal/mol,55.3 °C
GGTCGGGCGAAAGCCACC (((..(((....)))))),-11.9 kcal/mol,34 °C
GGTCGGGGAAACCCGATC (.(((((....))))).),-32 kcal/mol,56.7 °C
GGTCGGGGAAACCTGGCC ((.(.((....)).).)),-28.7 kcal/mol,48.4 °C
GGTCGGTCGAAAGACACC (((..(((....)))))),-13.4 kcal/mol,33.4 °C
GGTCGTCCGAAAGGAACC (((..(((....)))))),-9.14 kcal/mol,26.3 °C
GGTCGTCGAAAGACCACC (((.(((....))).))),-19.8 kcal/mol,45.9 °C
GGTCGTCGAAAGACTACC (((.(((....))).))),-30.6 kcal/mol,48.6 °C
GGTCGTGAAAACGACC ((((((....)))))),-34.3 kcal/mol,69.2 °C
GGTCGTGGAAACGCGATC (.(((.(....).))).),-26.9 kcal/mol,43.8 °C
GGTCTAGAAATAGACC ((((((....)))))),-38.1 kcal/mol,51.8 °C
GGTCTCCGAAAGGACACC (((.(((....))).))),-24.5 kcal/mol,42.1 °C
GGTCTCCGAAAGGATACC (((.(((....))).))),-26.8 kcal/mol,48.1 °C
GGTCTCGAAAGAGAGACC ((((((....)))..))),-29.6 kcal/mol,54.9 °C
GGTCTCGAAAGAGGGACC ((((((....)))..))),-22.4 kcal/mol,44 °C
GGTCTCGAAAGAGTAACC ((((((....)))..))),-21.9 kcal/mol,35.1 °C
GGTCTCGAAAGAGTGACC ((((((....)))..))),-24.5 kcal/mol,39.8 °C
GGTCTCGGAAACGAGGTC (..((((....))))..),-15.9 kcal/mol,38.2 °C
GGTCTGCGAAAGCAAACC (((.(((....))).))),-26.9 kcal/mol,47.1 °C

Sequence,folding enthalpy [1],Tm [2]
GGTCTTGGAAACAAGGCC ((.((((....)))).)),-48.6 kcal/mol,54.7 °C
GGTGAAGGAAACCTCACC (((((.(....).))))),-29.6 kcal/mol,46.2 °C
GGTGAAGGAAACTTCATC (.(((((....))))).),-25.3 kcal/mol,42.1 °C
GGTGACGAAAGTCACACC ((((((....)))..))),-7.84 kcal/mol,56 °C
GGTGACGAAAGTCCGACC ((((((....)))..))),-15.3 kcal/mol,39 °C
GGTGACGAAAGTCCTACC ((((((....)))..))),-13.8 kcal/mol,33.5 °C
GGTGACGAAAGTCTACC ((((((....))).))),-21.4 kcal/mol,49 °C
GGTGACGGAAACGTTGCC ((..(((....)))..)),-34.3 kcal/mol,48.1 °C
GGTGAGCCGAAAGGCACC (((..(((....)))))),-13.2 kcal/mol,44.3 °C
GGTGAGCGAAAGCTACC (((.(((....)))))),-19.2 kcal/mol,51.7 °C
GGTGAGGGAAACCTCGTC (..((((....))))..),-13.3 kcal/mol,33.2 °C
GGTGAGGGAAACTTCACC (((((.(....).))))),-32.1 kcal/mol,46.8 °C
GGTGAGTCGAAAGACACC (((..(((....)))))),-17.9 kcal/mol,39.5 °C
GGTGATCGAAAGATAACC (((.(((....))).))),-29.5 kcal/mol,47.7 °C
GGTGATGGAAACATCACC (((((((....))))))),-39.6 kcal/mol,65.6 °C
GGTGATGGAAACATCATC (.(((((....))))).),-30.6 kcal/mol,47.8 °C
GGTGATGGAAACATTACC (((.(((....))).))),-30.2 kcal/mol,45.2 °C
GGTGATGGAAACGTCACC (((((.(....).))))),-49.9 kcal/mol,53.5 °C
GGTGATGGAAACGTTACC (((.(.(....).).))),-19.2 kcal/mol,30.4 °C
GGTGCACGAAAGTGAACC (((.(((....))).))),-35.3 kcal/mol,61.4 °C
GGTGCAGGAAACTACACC ((((.((....)).)))),-32.1 kcal/mol,43.4 °C
GGTGCAGGAAACTGTACC (((.(((....))).))),-45.4 kcal/mol,52.6 °C
GGTGCCGAAAGGCAAACC ((((((....)))..))),-14.6 kcal/mol,50.9 °C

Sequence,folding enthalpy [1],Tm [2]
GGTGCCGAAAGGCACACC ((((((....)))..))),-6.62 kcal/mol,58 °C
GGTGCCGAAAGGCCCACC ((((((....)))..))),-11.4 kcal/mol,50.6 °C
GGTGCCGAAAGGCGTACC ((((((....)))..))),-15.5 kcal/mol,48.5 °C
GGTGCCGGAAACGGTGCC ((..(((....)))..)),-41.5 kcal/mol,56.6 °C
GGTGCGACGAAAGTCACC (((..(((....)))))),-16.5 kcal/mol,42.5 °C
GGTGCGGCGAAAGCCACC (((..(((....)))))),-14 kcal/mol,48.2 °C
GGTGCTCCGAAAGGAACC (((..(((....)))))),-11.3 kcal/mol,32.5 °C
GGTGCTGCGAAAGCAACC (((..(((....)))))),-14.4 kcal/mol,43.8 °C
GGTGCTGGAAACAACACC ((((.((....)).)))),-37.6 kcal/mol,46 °C
GGTGCTGGAAACGGTACC (((.(.(....).).))),-35.8 kcal/mol,41.2 °C
GGTGGACGAAAGTCGACC (((.(((....))).))),-39.9 kcal/mol,57.2 °C
GGTGGAGAAATCCACC ((((((....)))))),-33.1 kcal/mol,59.8 °C
GGTGGATCGAAAGATACC (((..(((....)))))),-18.4 kcal/mol,35.6 °C
GGTGGCGAAAGCCCAACC ((((((....)))..))),-14.8 kcal/mol,42 °C
GGTGGCGAAAGCCCCACC ((((((....)))..))),-11.1 kcal/mol,49.8 °C
GGTGGCGAAAGCCTGACC ((((((....)))..))),-14.2 kcal/mol,41.9 °C
GGTGGCGGAAACGTCACC ((((.((....)).)))),-48.2 kcal/mol,63.3 °C
GGTGGCGGAAACGTCGCC ((.(.((....)).).)),-39.9 kcal/mol,54.2 °C
GGTGGGACGAAAGTCACC (((..(((....)))))),-14.4 kcal/mol,47 °C
GGTGGGCGAAAGCCAACC (((.(((....))).))),-28.7 kcal/mol,64.1 °C
GGTGGGCGAAAGCCACC (((.(((....)))))),-21.3 kcal/mol,66.1 °C
GGTGGGGCGAAAGCCACC (((..(((....)))))),-12.3 kcal/mol,54.5 °C
GGTGGGGGAAACCCCATC (.(((((....))))).),-24.2 kcal/mol,51.3 °C

Sequence,folding enthalpy [1],Tm [2]
GGTGGTCGAAAGACGACC (((.(((....))).))),-38 kcal/mol,56.8 °C
GGTGGTGGAAACACCATC (.(((((....))))).),-26.2 kcal/mol,56.2 °C
GGTGGTGGAAACACCGTC (..((((....))))..),-22.8 kcal/mol,55.5 °C
GGTGTAACGAAAGTTACC (((..(((....)))))),-14.3 kcal/mol,42.9 °C
GGTGTACGAAAGTAAACC (((.(((....))).))),-24.9 kcal/mol,48.6 °C
GGTGTACGAAAGTAGACC (((.(((....))).))),-38.3 kcal/mol,52.2 °C
GGTGTAGCGAAAGCTACC (((..(((....)))))),-9.3 kcal/mol,49.1 °C
GGTGTAGGAAACCACACC (((((.(....).))))),-32.9 kcal/mol,47.4 °C
GGTGTAGGAAACTACGCC ((.((((....)))).)),-43.2 kcal/mol,52.3 °C
GGTGTAGGAAACTATACC (((.(((....))).))),-32 kcal/mol,42.4 °C
GGTGTCGAAAGACAGACC ((((((....)))..))),-15.1 kcal/mol,44 °C
GGTGTCGAAAGACGACC ((((((....))).))),-19.9 kcal/mol,52.6 °C
GGTGTCGAAAGACTCACC ((((((....)))..))),-17.6 kcal/mol,39.1 °C
GGTGTCGGAAACGGCACC ((((.((....)).)))),-46.5 kcal/mol,64.7 °C
GGTGTGGGAAACCACATC (.(((((....))))).),-21.1 kcal/mol,51.2 °C
GGTGTGGGAAACCACGCC ((.((((....)))).)),-27.4 kcal/mol,60.5 °C
GGTGTGGGAAACCACGTC (..((((....))))..),-13 kcal/mol,39.3 °C
GGTGTGGGAAACCATGCC ((..(((....)))..)),-30.7 kcal/mol,45.5 °C
GGTGTGGGAAACCGCATC (.((.((....)).)).),-23.7 kcal/mol,41.9 °C
GGTGTTGCGAAAGCAACC (((..(((....)))))),-8.2 kcal/mol,49.5 °C
GGTGTTGGAAACAATACC (((.(((....))).))),-39.7 kcal/mol,47.4 °C
GGTGTTGGAAACAGCATC (.((.((....)).)).),-17.7 kcal/mol,46.5 °C
